Values belong to the molecule of their own block, whether it stands above or below them. Activity calls are given as the source filed them. No cut-off for these calls is given here.
Experiments:
[1] = Dissociation constant, pKa of the compound; format: physicochemical
[2] = test system: HeLa; assay: Growth inhibition of HeLa cells; format: functional, cell-based; settings: Homo sapiens
[3] = test system: K562; assay: Growth inhibition of K562 cells; format: functional, cell-based; settings: Homo sapiens
[4] = organism: Gallus gallus; assay: Acute toxicity in chick embryo after 72 to 96 hrs by hen's fertile egg screening test; format: organism-based; settings: chicken, in vivo
Procedure, shortened: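 Fifteen-day-old fertile hen's egg embryos received compound through the air cell. Deaths were scored 72-96 h after treatment, and an LD50 was derived in mg/kg.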

[5] = molecular target: T1, Steryl-sulfatase (Homo sapiens) (UniProt P08842); assay: (§1) Inhibition of Estrone sulfatase in human placental microsome; settings: Placenta
T1 sequence (whole entry): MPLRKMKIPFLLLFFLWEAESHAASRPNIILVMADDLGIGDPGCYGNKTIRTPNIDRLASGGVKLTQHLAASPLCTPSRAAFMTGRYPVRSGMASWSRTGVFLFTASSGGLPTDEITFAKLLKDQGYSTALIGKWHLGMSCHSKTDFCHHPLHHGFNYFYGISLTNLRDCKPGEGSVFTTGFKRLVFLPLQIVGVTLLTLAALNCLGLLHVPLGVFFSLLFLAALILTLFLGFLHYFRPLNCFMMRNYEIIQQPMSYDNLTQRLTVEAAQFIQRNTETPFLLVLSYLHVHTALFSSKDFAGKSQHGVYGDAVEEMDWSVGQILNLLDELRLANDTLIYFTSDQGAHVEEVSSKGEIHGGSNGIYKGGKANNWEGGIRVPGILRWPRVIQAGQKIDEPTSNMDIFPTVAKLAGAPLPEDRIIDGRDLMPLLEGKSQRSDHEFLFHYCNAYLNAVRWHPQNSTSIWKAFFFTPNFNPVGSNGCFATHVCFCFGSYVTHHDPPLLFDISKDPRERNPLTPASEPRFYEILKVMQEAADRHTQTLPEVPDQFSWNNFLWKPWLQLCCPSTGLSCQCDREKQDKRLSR

[6] = molecular target: T2, Steryl-sulfatase (Homo sapiens, UniProt P08842); assay: as §1; parameters: species or system Placenta
T2 sequence (P08842 whole entry): T1 sequence (whole entry)

[7] = molecular target: Estrone sulfatase (Homo sapiens); assay: Activity of Estrone sulfatase in human placental microsome; settings: Placenta

Molecule: O=C(O)c1ccc(O)c(/C=N/NC(=S)NC2CCCCC2)c1
- pKa [1]: 5.8
- IC50 [2]: > 50 µg/mL
- IC50 [3]: > 50 µg/mL
- Activity [4]: > 100 mg/kg

- Activity [5]: inactive
Molecule: CCCCCCNC(=S)N/N=C/c1ccccc1C(=O)O

- IC50 [6]: > 100 µM
Molecule: C/C(=N\NC(=S)NC1CCCCC1)c1ccccc1C(=O)O

- pKa [1]: 7.7
- IC50 [6]: > 100 µM
Molecule: OB(O)c1ccccc1/C=N/NC(=S)NC1CCCCC1

- IC50 [6]: 12 µM
Molecule: CCCCCCNC(=S)N/N=C/c1cccc(C(=O)O)c1

- IC50 [6]: > 100 µM
Molecule: O=C(O)c1ccccc1/C=N/NC(=S)NC1CC1

- pKa [1]: 4.3
Molecule: Cc1ccc(/C=N/NC(=S)NC2CCCCC2)c(C(=O)O)c1O

- IC50 [6]: > 100 µM
Molecule: O=C(N/N=C/c1cccc(C(=O)O)c1)NC1CCCCC1

- pKa [1]: 6.4
Molecule: O=C(O)c1ccccc1/C=N/NC(=S)NC1CCCCC1

- pKa [1]: 9.8
Molecule: Oc1ccccc1/C=N/NC(=S)NC1CCCCC1

- pKa [1]: 5.4
Molecule: O=C(O)c1cccc(/C=N/NC(=S)NC2CCCCC2)c1

Molecule: O=C(O)c1cc(/C=N/NC(=S)NC2CCCCC2)ccc1O
- pKa [1]: 4.2
- IC50 [2]: > 50 µg/mL
- IC50 [3]: > 50 µg/mL
- Activity [4]: > 50 mg/kg

- pKa [1]: 10.2
Molecule: Oc1cccc(/C=N/NC(=S)NC2CCCCC2)c1

- pKa [1]: 5.2
Molecule: S=C(N/N=C/c1cccc(-c2nnn[nH]2)c1)NC1CCCCC1

- Activity [5]: inactive
Molecule: CCCCNC(=S)N/N=C/c1ccccc1C(=O)O

- IC50 [6]: > 100 µM
Molecule: COc1c(C)ccc(/C=N/NC(=S)NC2CCCCC2)c1C(=O)O

Molecule: O=C(O)c1cccc(/C=N/NC(=S)NC2CCCCC2)c1O
- pKa [1]: 3.8
- IC50 [2]: > 50 µg/mL
- IC50 [3]: > 50 µg/mL
- Activity [4]: > 50 mg/kg

- IC50 [6]: > 100 µM
Molecule: COc1cccc(/C=N/NC(=S)NC2CCCCC2)c1C(=O)O

- IC50 [6]: > 100 µM
Molecule: O=C(O)c1ccccc1/C=N/NC(=S)Nc1ccccc1

Molecule: COc1c2c(c(O)c3c1C(=O)c1c(cc(O)c(C)c1O)C3=O)-c1c(cc(/C=N/NC(=S)NC3CCCCC3)c(C(=O)O)c1O)CC2 [MHL CYCLOHEXYLTHIOSEMICARBAZONE]
- IC50 [2]: > 50 µg/mL
- IC50 [3]: > 50 µg/mL
- Activity [4]: > 50 mg/kg

- IC50 [6]: > 100 µM
Molecule: COc1ccc(/C=N/NC(=S)NC2CCCCC2)c(C(=O)O)c1OC

- IC50 [6]: 58 µM
Molecule: CCCCNC(=S)N/N=C/c1cccc(C(=O)O)c1

B1: Steryl-sulfatase (Homo sapiens), P08842 (protein)
chain: T1 sequence (whole entry)
- Km [7]: 27 µM
